Here are results for 76 molecules from ChEMBL document CHEMBL1129044, “Potent, selective tetrahydro-beta-carboline antagonists of the serotonin 2B (5HT2B) contractile receptor in the rat stomach fundus” (J Med Chem, 1996).

Where only a bound is given, the exact number is not on record here.

Assay [1] deals with 5-hydroxytryptamine receptor 2B (Rattus norvegicus) (UniProt P30994). In words: Binding affinity analysed for 5-HT 2B receptor in rat stomach fundus. Format: tissue-based. Summed up:
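Rat stomach fundus strips (5HT2B): isometric contraction recorded as grams of force. Control cumulative serotonin concentration–response curve, then 1 h incubation with a single antagonist concentration per tissue, then serotonin curve repeated. K_B = [B]/(dose ratio − 1), where dose ratio is agonist ED50 with antagonist over control ED50. Reported as −log K_B.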

Assay [2] concerns the target T1, 5-hydroxytryptamine receptor 2A (Rattus norvegicus, UniProt P14842). In words: Binding affinity for 5-HT 2A in rat […]. The format is tissue-based.
The species named for a further assay is Rattus norvegicus. In words: Relative binding to serotonin receptors 5-HT-2B to 5-HT2C (Ratio of […] Ki).
For assay [3], the target named is Serotonin receptor 2a and 2b (5HT2A and 5HT2B) (Rattus norvegicus) (UniProt P30994+P14842). In words: Relative binding to serotonin receptors 5-HT-2B and 5-HT-2A (Ratio of […] Ki). The format is protein assay.
Assay [4] has as its target 5-hydroxytryptamine receptor 2A (Rattus norvegicus) (UniProt P14842).
The target of assay [5] is 5-HT2C receptor (Mus musculus). The experiment in a line: Binding affinity towards 5-HT 2C receptor of mouse.
For assay [6], the target named is 5-hydroxytryptamine receptor 2A (Rattus norvegicus) (UniProt P14842). This is another data set of the same source.
The target in assay [7] is T1, 5-hydroxytryptamine receptor 2A. The experiment in a line: Binding affinity analysed on 5-HT 2A in rat […]. The format is tissue-based.
Assay [8] addresses 5-hydroxytryptamine receptor 2A (Rattus norvegicus) (UniProt P14842). In words: Binding affinity analysed towards 5-HT 2A in rat jugular vein. Summed up: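 Rat external jugular vein (5HT2A), cannulated in situ and kept in Krebs' bicarbonate buffer; isometric contraction recorded. Control cumulative serotonin curve, 1 h with one antagonist concentration per tissue, serotonin curve repeated. K_B = [B]/(dose ratio − 1) from the agonist ED50 shift. Expressed as −log K_B.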

T1 sequence (P14842 whole entry): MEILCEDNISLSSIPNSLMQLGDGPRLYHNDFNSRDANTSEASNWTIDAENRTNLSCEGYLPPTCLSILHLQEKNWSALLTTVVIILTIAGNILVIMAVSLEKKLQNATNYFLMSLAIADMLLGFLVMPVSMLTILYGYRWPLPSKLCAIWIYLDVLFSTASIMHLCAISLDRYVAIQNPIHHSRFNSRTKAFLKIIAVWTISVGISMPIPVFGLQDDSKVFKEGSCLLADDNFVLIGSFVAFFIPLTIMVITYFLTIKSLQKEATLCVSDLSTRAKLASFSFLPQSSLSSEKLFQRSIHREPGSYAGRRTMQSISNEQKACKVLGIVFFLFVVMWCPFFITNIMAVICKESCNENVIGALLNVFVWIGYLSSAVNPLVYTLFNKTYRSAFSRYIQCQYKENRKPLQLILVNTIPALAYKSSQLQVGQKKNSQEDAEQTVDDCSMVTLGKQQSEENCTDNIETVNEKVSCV
Serotonin receptor 2a and 2b (5HT2A and 5HT2B) (Rattus norvegicus), sequence (P14842 whole entry, looked up): as the sequence (P14842 whole entry) above
Serotonin receptor 2a and 2b (5HT2A and 5HT2B) (Rattus norvegicus), sequence (P30994 whole entry, looked up): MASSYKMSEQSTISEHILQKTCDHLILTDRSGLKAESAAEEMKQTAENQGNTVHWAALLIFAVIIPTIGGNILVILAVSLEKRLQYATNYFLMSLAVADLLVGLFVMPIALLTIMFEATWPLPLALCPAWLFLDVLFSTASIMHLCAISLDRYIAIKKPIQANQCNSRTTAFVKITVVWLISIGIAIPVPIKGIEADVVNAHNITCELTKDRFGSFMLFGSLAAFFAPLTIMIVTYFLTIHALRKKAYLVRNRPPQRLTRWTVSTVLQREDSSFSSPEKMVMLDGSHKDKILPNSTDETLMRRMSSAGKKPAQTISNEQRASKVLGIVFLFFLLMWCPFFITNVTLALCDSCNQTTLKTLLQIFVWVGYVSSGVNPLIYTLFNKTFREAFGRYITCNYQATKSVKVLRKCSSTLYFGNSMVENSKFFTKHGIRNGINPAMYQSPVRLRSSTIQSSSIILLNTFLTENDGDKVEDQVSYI
5-hydroxytryptamine receptor 2A (Rattus norvegicus), sequence (P14842 whole entry): as the sequence (P14842 whole entry) above
5-hydroxytryptamine receptor 2B (Rattus norvegicus), sequence (P30994 whole entry): as the sequence (P30994 whole entry, looked up) above

As to `CCOc1ccc(CC2NCCc3c2[nH]c2ccccc32)cc1OCC` (stereo unspecified), the -Log KB in assay [1] worked out at 8.57.
In turn, `COc1ccc(CC2NCCc3c2[nH]c2c(Br)cc(C)cc32)cc1OC` (stereo unspecified) showed a -Log KB in assay [1] of 8.92.
In turn, `CCc1ccc2[nH]c3c(c2c1)CCNC3Cc1ccc(OC)c(OC)c1` (stereo unspecified) showed a -Log KB in assay [1] of 9.46.
For `COc1ccc(CC2NCCc3c2[nH]c2c3ccc3ccccc32)cc1OC` (stereo unspecified), the -Log KB in assay [1] was determined as 9.22.
Same read-out and setting: then `Cc1ccc2[nH]c3c(c2c1)CCNC3Cc1cccc(C(F)(F)F)c1` (stereo unspecified), with 8.91; and `COc1ccc(CC2NCCc3c2[nH]c2c(C)cccc32)cc1OC` (stereo unspecified), with 9.
Still for that read-out and setting: the figure for `Cc1ccc(CC2NCCc3c2[nH]c2ccccc32)cc1` (stereo unspecified) is 7.84; for `COc1ccc(CC2NCCc3c2[nH]c2ccc(-c4ccccc4)cc32)cc1OC` (stereo unspecified) it is less than 7.
Consider `COc1ccc(CC2NCCc3c2[nH]c2ccc(F)cc32)cc1OC` (stereo unspecified), for which the -Log KB in assay [1] came out at 8.49.
On the same count and under the same terms, the figure for `COc1ccc2[nH]c3c(c2c1)CCNC3Cc1ccc(OC)c(OC)c1` (stereo unspecified) is 8.48.
The same measure, in the same setting: then `COc1ccc(CC2NCCc3c2[nH]c2ccc(C)cc32)c(N)c1OC` (stereo unspecified), with 9.02; and `COc1cccc(CC2NCCc3c2[nH]c2ccccc32)c1` (stereo unspecified), with 8.04; and `COc1ccc(CC2NCCc3c2[nH]c2c(C)cc(C)cc32)cc1OC` (stereo unspecified), with 9.61.
Molecule `COc1ccc(CC2NCCc3c2[nH]c2ccc(Cl)cc32)cc1OC` (stereo unspecified) registered a -Log KB in assay [1] of 8.36.
Regarding `Cn1ccc2cc3c(cc21)CCN3C(=O)Nc1cccnc1`, the -Log KB in [1] is 8.48.
In assay [1], `COc1ccc2c3c([nH]c2c1)C(Cc1ccc(OC)c(OC)c1)NCC3` (stereo unspecified) registered a -Log KB of 7.31.
`COc1ccc(CC2NCCc3c2[nH]c2ccc(OCc4ccccc4)cc32)cc1OC` (stereo unspecified) yielded a -Log KB in [1] of 6.73.
`Cn1ccc2cc(NC(=O)Nc3cccnc3)ccc21`: in assay [2], the Ki was greater than 6310 nM. In assay [1], the -Log KB worked out at 7.4. Moreover, the Ratio in the assay listed under Rattus norvegicus is 3.5; in [3], greater than 158.
For `COc1ccc(CC2NCC(C)c3c2[nH]c2c(C)cccc32)cc1OC` (stereo unspecified), the -Log KB in assay [1] came out at 9.29.
In assay [1], `c1ccc2c3c([nH]c2c1)[C@@H]1C[C@@H]2CCCC[C@H]2CN1CC3` returned a -Log KB of 7.26.
Consider `COc1ccc(CC2c3c(c4cc(C)ccc4n3C)CCN2C)c(Cl)c1OC` (stereo unspecified), for which, in assay [1], the -Log KB was less than 7.52.
Same read-out and setting: the figure for `COc1ccc(CC2NCCc3c2[nH]c2ccc(C)c(F)c32)cc1OC` (stereo unspecified) is 9.3; for `c1ccc(CC2NCCc3c2[nH]c2ccccc32)cc1` (stereo unspecified) it is 7.61; for `COc1cc(CC2NCCc3c2[nH]c2ccc(C)cc32)cc(N)c1OC` (stereo unspecified) it is 8.89.
`COc1ccc(CC2NCCc3c2[nH]c2ccc(C)cc32)cc1OC` (stereo unspecified): affinity in assay [2] was put at a Ki of 22.4 nM.
In the case of `c1ccc2c3c([nH]c2c1)CNCC3`, the -Log KB in [1] was less than 5.52.
In assay [1], `COc1ccc(CC2NCCc3c2[nH]c2ccc(C4CCCCC4)cc32)cc1OC` (stereo unspecified) showed a -Log KB of less than 7.5.
As to `COc1ccc(CC2NCCc3c2[nH]c2c(F)cc(F)cc32)cc1OC` (stereo unspecified), the -Log KB in assay [1] is 9.6.
Regarding `CCCCc1ccc2[nH]c3c(c2c1)CCNC3Cc1ccc(OC)c(OC)c1` (stereo unspecified), the -Log KB in [1] is less than 7.5.
Regarding `COc1ccc(CC2NCCc3c2[nH]c2ccc(C)cc32)cc1O` (stereo unspecified), the -Log KB in [1] came out at 9.23.
On the same count and under the same terms, then `c1ccc2c(CC3NCCc4c3[nH]c3ccccc43)cccc2c1` (stereo unspecified), with 9.35; and `c1ccc2c3c([nH]c2c1)C(Cc1ccc2c(c1)OCO2)NCC3` (stereo unspecified), with 8.4; and `COc1cccc2c1NC1C(Cc3cccc4ccccc34)NCCC21` (stereo unspecified), with 9.72.
Take `COc1ccc(CC2NCCc3c2[nH]c2ccc(C)cc32)cc1F` (stereo unspecified): the -Log KB in assay [1] was determined as 9.42.
On the same count and under the same terms, the figure for `COc1ccc(CC2NCCc3c2[nH]c2ccc(Br)cc32)cc1OC` (stereo unspecified) is 8.8; for `Cc1ccc2[nH]c3c(c2c1)CCNC3Cc1ccc(C)c(C)c1` (stereo unspecified) it is 9.06; for `COc1ccc(CC2NCCc3c2[nH]c2ccc(C)cc32)c([N+](=O)[O-])c1OC` (stereo unspecified) it is 9.16.
Regarding `Cc1cc(Br)c2c(c1)C1CCNC(Cc3cccc4ccccc34)C1N2` (stereo unspecified), the -Log KB in assay [1] was 8.82.
Still for that read-out and setting: the figure for `Cc1ccc2c(c1Br)NC1C(Cc3cccc4ccccc34)NCCC21` (stereo unspecified) is 8.56.
On the same count and under the same terms, the figure for `O=C(O)c1ccc2c(c1)C1CCNC(Cc3cccc4ccccc34)C1N2` (stereo unspecified) is less than 7.5.
For the molecule `COc1ccc(CC2NCCc3c2[nH]c2ccc(C(C)C)cc32)cc1OC` (stereo unspecified), the -Log KB in assay [1] was determined as 8.5.
On the same count and under the same terms, then `COc1ccc(CC2NCCc3c2[nH]c2ccccc32)cc1` (stereo unspecified), with 8.09; and `COc1ccc(C2NCCc3c2[nH]c2ccccc32)cc1OC` (stereo unspecified), with less than 6.53; and `COc1ccc(OC)c(CC2NCCc3c2[nH]c2ccccc32)c1` (stereo unspecified), with 7.75.
In [2], `COc1ccc(CC2NCCc3c2[nH]c2ccc(C)cc32)c(Cl)c1OC` (stereo unspecified) had a Ki of 19.5 nM. The values for the -Log KB in assay [4] and in assay [1] were 8.14 and 9.8, respectively.
`COc1ccc(CC2NCCc3c2[nH]c2cc(C)cc(C)c32)cc1OC` (stereo unspecified) gave a -Log KB in [1] of 9.34.
In assay [1], `Cc1ccc2[nH]c3c(c2c1)CCN(C)C3Cc1cccc2ccccc12` (stereo unspecified) came in with a -Log KB of 7.52.
On the same count and under the same terms, the figure for `Brc1cccc2c1NC1C(Cc3cccc4ccccc34)NCCC21` (stereo unspecified) is 9.1; for `COc1cc2c(cc1OC)CN1CCc3c([nH]c4ccccc34)[C@@H]1C2` it is less than 6.52; for `COC1=CC=C(CC2NCCc3c2n(C)c2ccc(C)cc32)CC1OC` (stereo unspecified) it is less than 7.52.
Turning to `COc1ccc(CC2NCCc3c2[nH]c2c(C)c(C)ccc32)cc1OC` (stereo unspecified), the Ki in assay [2] is 8.71 nM; in assay [5], 7.76 nM. For the same molecule, the -Log KB in assay [1] was 10.1. The Ratio in the assay listed under Rattus norvegicus turned out to be 102; in [3] it was 115.
As to `c1ccc2cc(CC3NCCc4c3[nH]c3ccccc43)ccc2c1` (stereo unspecified), the -Log KB in assay [1] came to 7.84.
On the same count and under the same terms, then `COc1ccc(CC2NCCc3c2[nH]c2ccccc32)c(Cl)c1OC` (stereo unspecified), with 9.27.
In the case of `COC(=O)[C@@H]1[C@H]2C[C@H]3c4[nH]c5ccccc5c4CCN3C[C@@H]2CC[C@@H]1O`, the -Log KB in assay [1] worked out at 6.92; in assay [6], 6.37.
`COc1ccc(CC2NCCc3c2[nH]c2ccc(I)cc32)cc1OC` (stereo unspecified) came in with a -Log KB in [1] of 9.52.
For the molecule `CCc1ccc2c(c1)C1CCNC(Cc3cccc4ccccc34)C1N2` (stereo unspecified), the -Log KB in assay [1] was 9.65.
The molecule `COc1ccc(CC2NCCc3c2[nH]c2cc(C)c(C)cc32)cc1OC` (stereo unspecified) showed a Ki in assay [2] of 4.68 nM. The -Log KB in assay [1] is 9.71.
Consider `CN1CC[C@@H]2CN3CCc4cccc(c43)[C@@H]2C1`, for which, in assay [1], the -Log KB was determined as 7.34. In addition, the Ki in assay [7] was 631 nM.
In [1], `COc1ccc(CN2CCc3c([nH]c4ccccc34)C2)cc1OC` came in with a -Log KB of less than 5.52.
Still for that read-out and setting: then `Cc1ccc2[nH]c3c(c2c1)CCNC3Cc1ccc(F)c(F)c1` (stereo unspecified), with 8.47; and `COc1ccc(CC2NCCc3c2[nH]c2ccc(SC)cc32)cc1OC` (stereo unspecified), with 9.56; and `Clc1ccc2c(c1)C1CCNC(Cc3cccc4ccccc34)C1N2` (stereo unspecified), with 9.16.
Take `COc1ccc(CC2NCCc3c2[nH]c2ccccc32)cc1OC` (stereo unspecified): the -Log KB was determined as 7.43 in assay [8] and 9.17 in [1]. Besides, the Ki in [2] was 66.1 nM; in assay [5], 126 nM. Also, the Ratio in the assay filed under Rattus norvegicus came out at 186; in assay [3], 97.7.
In turn, `CCCc1ccc2[nH]c3c(c2c1)CCNC3Cc1ccc(OC)c(OC)c1` (stereo unspecified) registered a -Log KB in assay [1] of 8.64.
Regarding `COc1ccc(CC2NCCc3c2[nH]c2ccc(C)cc32)c(Br)c1OC` (stereo unspecified), the results for the Ki in assay [2] and in assay [5] were 16.6 nM and 18.6 nM, respectively. In assay [1], this molecule gave a -Log KB of 9.7. For the same molecule, the Ratio in the assay listed under Rattus norvegicus is 93.3; in [3], 83.2.
In assay [1], `Clc1ccc(CC2NCCc3c2[nH]c2ccccc32)cc1Cl` (stereo unspecified) had a -Log KB of 8.22.
Same read-out and setting: the figure for `Cc1cc(NC(=O)Nc2ccc3c(ccn3C)c2)sn1` is 7.95.
On the same count and under the same terms, the figure for `Cc1ccc2[nH]c3c(c2c1)CCNC3Cc1cc(F)cc(F)c1` (stereo unspecified) is 9.05; for `COc1cc(CC2NCCc3c2[nH]c2ccccc32)cc(OC)c1OC` (stereo unspecified) it is 8.1; for `COc1ccc(CC2(C)NCCc3c2[nH]c2ccc(C)cc32)cc1OC` (stereo unspecified) it is less than 7.52.
`COc1ccc(CC2NCCc3c2[nH]c2c(Br)c(C)ccc32)cc1OC` (stereo unspecified): the figures for the Ki in assay [2] and in [5] were 2.95 nM and 2.04 nM, respectively. The molecule further gave a -Log KB in assay [1] of 9.02. Further, the results for the Ratio (in the assay listed under Rattus norvegicus; in assay [3]) were 2.14 and 3.09, respectively.
`COc1ccc(CCC2NCCc3c2[nH]c2ccccc32)cc1OC` (stereo unspecified) showed a -Log KB in assay [1] of 7.07.
Molecule `COc1ccc(CC2c3[nH]c4ccc(C)cc4c3CCN2C)c(Cl)c1OC` (stereo unspecified) showed a -Log KB in assay [1] of 8.4.
`Cc1ccc2[nH]c3c(c2c1)CCNC3CC1CCCCC1` (stereo unspecified): the -Log KB in assay [1] was 8.32.
The same measure, in the same setting: then `COc1cc(CC2NCCc3c2[nH]c2ccc(C)cc32)cc([N+](=O)[O-])c1OC` (stereo unspecified), with 8.55; and `COc1cc(CC2NCCc3c2[nH]c2ccc(C)cc32)cc(I)c1OC` (stereo unspecified), with 8.12.
